Converted amounts (≈) assume the structure as drawn. “And” between values parts separate entries of the source, which are not always exact repeats. Equal values may be shown once.
Columns and labels:
BEAS-2B = assay: Cytotoxicity against human BEAS2B cells after 48 hrs by PrestoBlue staining based fluorescence assay; assay type: cell-based
Outline: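 Uninfected BEAS-2B cells were exposed to compound for 48 h at 37°C. PrestoBlue was added and incubated 90 min at 37°C, then fluorescence was read (ex 560 nm, em 590 nm). Cytotoxic was defined as metabolic activity <70% of vehicle control. Highest concentration assessed for cytotoxicity was 90 µM, and CC50 came from four-parameter variable slope regression.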

[1] = Selectivity index, ratio of CC50 for human BEAS2B cells to EC50 for inhibition of recombinant mkate-tagged-Respiratory syncytial virus-A2-L19F RNA-dependent RNA polymerase complex D489E mutant in human BEAS2B cells infected with Respiratory syncytial virus-A2-L19F; assay type: toxicity, cell-based; conditions: read-out: Ratio CC50/EC50
Outline: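 SI is CC50/EC50 in BEAS-2B cells. EC50 came from reporter RSV dose-response, 3-fold dilutions, top 10 µM. […] Both values from four-parameter variable-slope regression.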

Liver [2] = assay: Half life in mouse liver microsomes at 1 uM by LC-MS analysis; assay type: ADME, microsome
Outline: (§1)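 Test article at 1 µM final was incubated in triplicate at 37°C with shaking (150 rpm) with mouse or human liver S9 or microsomes (0.5 mg total protein), with Phase I oxidation and Phase II glucuronidation cofactors. Cofactor-free and microsome-free controls were run, sampled only at 0 and 120 min. Other sampling was at 0, 15, 30, 60 and 120 min into organic internal standard solution.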

[3] = Inhibition of recombinant Respiratory syncytial virus-A2-L19F RNA-dependent RNA polymerase complex D489E mutant transfected with firefly luciferase gene at SMASh domain in human BEAS2B cells infected with Respiratory syncytial virus-A2-L19F assessed as reduction in viral replication measured after […] by bioluminescence assay; assay type: cell-based
Outline: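 BEAS-2B cells (1.5×10^4/well) received 3-fold serial compound dilutions prepared in three repeats (top concentration 10 µM) and were infected with firefly-luciferase/SMASh reporter RSV-A2-L19F D489E (MOI 0.1). Luminescence was converted to % inhibition against four-replicate positive and negative controls per plate. EC50 came from four-parameter variable-slope regression.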

Liver [4] = assay: Half life in human liver microsomes at 1 uM by LC-MS analysis; assay type: ADME, microsome; outline: as §1
[5] = Antiviral activity against influenza A virus (A/WSN/1933(H1N1)) infected in MDCK cells assessed as reduction in viral replication measured after […] by bioluminescence assay; assay type: functional, cell-based
Liver [6] = assay: Half life in mouse liver microsomes at 1 uM in absence of NADPH by LC-MS analysis; assay type: ADME, microsome; outline: as §1
Liver [7] = assay: Half life in mouse liver microsomes at 1 uM in presence of NADPH by LC-MS analysis; assay type: ADME, microsome; outline: as §1
[8] = tested on: Respiratory syncytial virus; assay: Inhibition of Respiratory syncytial virus-A2-L19F RNA-dependent RNA polymerase complex D489E mutant in human BEAS2B cells infected with Respiratory syncytial virus-A2-L19F by firefly luciferase reporter-based RSV minigenome assay; assay type: cell-based
[9] = Aqueous solubility of the compound in citrate buffer at pH 3 after 90 mins by laser nephelometric method; assay type: physicochemical
Outline: (§2)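 Stocks of 30 mg/mL in DMSO were serially diluted in DMSO, then into buffer to final 300 down to 1.5 µg/mL at 1% final DMSO. Diluent was PBS for pH 7.4 and citrate buffer for pH 3 and 5. Plates stood 90 min at ambient temperature. Forward-scatter laser nephelometry gave the concentration at which precipitation began.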

Liver [10] = assay: Drug metabolism in mouse liver microsomes assessed as 5-(3-Methylfuran-2-carbonyl)-5,6,7,8-tetrahydro-4H-pyrazolo-[1,5-a][1,4]diazepine-2-carboxylic Acid formation at 1 uM by LC-MS analysis; assay type: ADME, microsome
Liver [11] = assay: Half life in mouse liver S9 fraction at 1 uM by LC-MS analysis; assay type: ADME, tissue-based; conditions: s9, 1 µM; outline: as §1
[12] = tested on: Vesicular stomatitis virus; assay: Antiviral activity against Vesicular stomatitis virus assessed as reduction in viral replication measured after […] by bioluminescence assay; assay type: functional
[13] = tested on: Respiratory syncytial virus; assay: Inhibition of recombinant mkate-tagged-Respiratory syncytial virus-A2-L19F RNA-dependent RNA polymerase complex D489E mutant in human BEAS2B cells infected with Respiratory syncytial virus-A2-L19F assessed as reduction in RSV-N mRNA level measured after 20 hrs by RT-qPCR analysis; assay type: cell-based
Outline: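 Cells infected with mKate recRSV-A2-L19F (MOI 3 particles/cell) and exposed to compound at 0.1–10 µM, or DMSO, at 37°C for 20 h. RT-qPCR of RSV N mRNA, with melt-curve check. ΔΔCT calculated against GAPDH and normalised to DMSO controls. Three independent experiments, each in duplicate; mean ± SD.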

[14] = Aqueous solubility of the compound in phosphate buffered saline at pH 7.4 after 90 mins by laser nephelometric method; assay type: physicochemical; outline: as §2
[15] = Inhibition of recombinant mkate-tagged-Respiratory syncytial virus-A2-L19F RNA-dependent RNA polymerase D489E mutant in human BEAS2B cells infected with Respiratory syncytial virus-A2-L19F assessed as reduction in progeny release measured after 48 hrs postinfection by fluorescence assay based progeny virus yield-based dose-response assay; assay type: cell-based; conditions: BEAS-2B
Outline: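 Cells in 12-well format infected with mKate-expressing recRSV-A2-L19F (MOI 0.05 particles/cell) in the presence of serial compound dilutions at 37°C. Cell-associated progeny harvested 48 h post-infection and released by one freeze/thaw cycle. Titres determined by TCID50 titration. Two repeats; EC50 derived by regression.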

[16] = Aqueous solubility of the compound in citrate buffer at pH 5 after 90 mins by laser nephelometric method; assay type: physicochemical; outline: as §2
Plasma [17] = assay: Half life in mouse plasma at 1 uM by LC-MS analysis; assay type: ADME, cell-free
Plasma [18] = assay: Half life in human plasma at 1 uM by LC-MS analysis; assay type: ADME, cell-free
Liver [19] = assay: Half life in human liver S9 fraction at 1 uM by LC-MS analysis; assay type: ADME, tissue-based; conditions: s9, 1 µM; outline: as §1
[20] = human respiratory syncytial virus, A2-L19F, BEAS-2B, 40 min

| SMILES | CC50 (BEAS-2B) | selectivity ratio [1] | EC50 [3, 20] | t1/2 (Liver [4]) | solubility kinetic at 1.5 h [9] | t1/2 (Liver [11]) | solubility kinetic at 1.5 h [14] | solubility kinetic at 1.5 h [16] | further results |
| --- | --- | --- | --- | --- | --- | --- | --- | --- | --- |
| Cc1ccoc1C(=O)N1CCCn2nc(C(=O)Nc3ccc(F)cc3Cl)cc2C1 | 30000 nM | 500 | 60 nM | 3.6 h | – | – | – | – | t1/2 (Liver [2]): 4 min |
| Cc1ccoc1C(=O)N1CCCn2nc(C(=O)Nc3ccccc3)cc2C1 | 8300 nM | 40 | – | 4.7 h | 74 µg/mL (≈ 203 µM) | 0.25 h | 63 µg/mL (≈ 173 µM) | 75 µg/mL (≈ 206 µM) | EC50 [5]: > 20000 nM; t1/2 (Liver [6]): 0.25 h; t1/2 (Liver [7]): 0.25 h; inhibition [8]: Dose-dependent effect; Drug metabolism (Liver [10]): Metabolite_Detected; EC50 [12]: > 20000 nM; inhibition [13]: Dose-dependent effect; EC50 [3]: 200 to 210 nM and 840 nM; EC50 [15]: 540 nM |
| Cc1ccoc1C(=O)N1CCCn2nc(C(=O)Nc3ccccc3F)cc2C1 | 1100 nM | 22 | 50 nM | 5.3 h | 75 µg/mL (≈ 196 µM) | 0.183 h | 30 µg/mL (≈ 78.5 µM) | 51 µg/mL (≈ 133 µM) | t1/2 (Plasma [17]): 2.4 h; t1/2 (Plasma [18]): > 24 h; t1/2 (Liver [19]): 7 h |
